In ChEMBL document CHEMBL4732162, “Design, synthesis and evaluation of novel ErbB/HDAC multitargeted inhibitors with selectivity in EGFR mutant cell lines” (Eur J Med Chem, 2021):
The source made the active and inactive calls. No cut-off for these calls is given here.

Tests used:
SK-BR-3 = test: Antiproliferation activity against human SK-BR-3 cells incubated for 72 hrs by MTT assay; format: functional, cell-based; settings: SK-BR-3, 72 h
Outline: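 MTT assay. About 0.5–1 × 10⁴ cells/well were pre-incubated 12 h at 37 °C in 5% CO₂, then exposed to a concentration series of compound for 72 h. Formazan was dissolved in DMSO and absorbance read at 490 nm. Three wells per condition, three independent experiments. IC50 is the mean ± SD from the dose-response curves.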

NCI-H1975 [1] = test: Induction of apoptosis in human NCI-H1975 cells assessed as necrotic cells at 0.5 uM incubated for 48 hrs by propidium iodide and annexin-V FITC staining based flow cytometry (Rvb =0.18% ); format: functional
[2] = biological target: T1, Epidermal growth factor receptor (Homo sapiens, UniProt P00533); test: Inhibition of EGFR in human A431 cells assessed as reduction in EGFR phosphorylation at Tyr-1068 residues at 0.5 to 5 uM after 48 hrs by Western blot analysis; format: cell-based; settings: A-431, dose 0.5-5 µM
Outline: (§1)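 Cells were treated with compound for 48 h and lysed on ice for 30 min in RIPA buffer with protease and phosphatase inhibitors. Lysates were cleared at 14000 g, 4 °C, and protein quantified by BCA. Samples were boiled in loading buffer, run on 10–12% SDS-PAGE and transferred to PVDF. Membranes were blocked 2 h, incubated in primary antibody overnight at 4 °C, then in secondary antibody 2 h at room temperature.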

NCI-H1975 [3] = test: Induction of apoptosis in human NCI-H1975 cells assessed as increase in cleaved-caspase 8 level at 0.5 to 5 uM after 48 hrs by Western blot analysis; format: functional, cell-based; settings: dose 0.5-5 µM; outline: as §1
[4] = biological target: T1, Epidermal growth factor receptor; test: Inhibition of EGFR in human NCI-H1975 cells assessed as reduction in EGFR phosphorylation at Tyr-1173 residues after 48 hrs by Western blot analysis; format: cell-based; settings: dose 0.5-5 µM; outline: as §1
NCI-H1975 [5] = test: Induction of apoptosis in human NCI-H1975 cells assessed as necrotic cells at 2.5 uM incubated for 48 hrs by propidium iodide and annexin-V FITC staining based flow cytometry (Rvb =0.18% ); format: functional
A-431 = test: Antiproliferative activity against human A431 cells incubated for 72 hrs by MTT assay; format: functional, cell-based; settings: A-431, 72 h
NCI-H1975 [6] = test: Cytotoxicity against human NCI-H1975 cells assessed as inhibition of colony formation incubated for 7 days by crystal violet based colony formation assay; format: functional, cell-based; settings: dose 0.5-5 µM, time 7.0 day
Outline: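 NCI-H1975 cells, 1 × 10⁴/well, were seeded in 6-well plates and cultured 12 h. They were then treated with compound for 7 days. Colonies were fixed in 10% buffered formalin for 1 h and stained with crystal violet for 1 h.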

NCI-H1975 [7] = test: Induction of apoptosis in human NCI-H1975 cells assessed as increase in cleaved-caspase 3 level at 0.5 to 5 uM after 48 hrs by Western blot analysis; format: functional, cell-based; settings: dose 0.5-5 µM; outline: as §1
[8] = Antiproliferative activity against human NCI-H820 cells incubated for 72 hrs by MTT assay; format: functional, cell-based; settings: NCI-H820, 72 h
NCI-H1975 [9] = test: Induction of apoptosis in human NCI-H1975 cells assessed as viable cells at 2.5 uM incubated for 48 hrs by propidium iodide and annexin-V FITC staining based flow cytometry (Rvb =88.95% ); format: functional; settings: read-out: Activity
[10] = biological target: Histone deacetylase (Homo sapiens) (UniProt Q13547+O15379+Q9UBN7+Q92769+Q9UQL6+Q8WUI4+Q9BY41+Q96DB2+P56524+Q9UKV0+Q969S8); test: Inhibition of HDAC in human A431 cells assessed as increase in histone H3 acetylation at 0.5 to 5 uM after 48 hrs by Western blot analysis; format: cell-based; settings: A-431, dose 0.5-5 µM; outline: as §1
NCI-H1975 [11] = test: Induction of apoptosis in human NCI-H1975 cells assessed as increase in cleaved-PARP level at 0.5 to 5 uM after 48 hrs by Western blot analysis; format: functional, cell-based; settings: dose 0.5-5 µM; outline: as §1
[12] = biological target: T1, Epidermal growth factor receptor; test: Inhibition of EGFR in human A431 cells assessed as reduction in EGFR phosphorylation at Tyr-1173 residues at 0.5 to 5 uM after 48 hrs by Western blot analysis; format: cell-based; settings: A-431, dose 0.5-5 µM; outline: as §1
NCI-H1975 [13] = test: Induction of apoptosis in human NCI-H1975 cells assessed as increase in cleaved-caspase 7 level at 0.5 to 5 uM after 48 hrs by Western blot analysis; format: functional, cell-based; settings: dose 0.5-5 µM; outline: as §1
NCI-H1975 [14] = test: Down regulation of AKT protein expression in human NCI-H1975 cells at 0.5 to 5 uM after 48 hrs by Western blot analysis; format: functional, cell-based; settings: dose 0.5-5 µM; outline: as §1
NCI-H1975 [15] = test: Induction of apoptosis in human NCI-H1975 cells assessed as necrotic cells at 5 uM incubated for 48 hrs by propidium iodide and annexin-V FITC staining based flow cytometry (Rvb =0.18% ); format: functional
NCI-H1975 [16] = test: Down regulation of EGFR protein expression in human NCI-H1975 cells at 0.5 to 5 uM after 48 hrs by Western blot analysis; format: functional, cell-based; settings: dose 0.5-5 µM; outline: as §1
NCI-H1975 [17] = test: Induction of apoptosis in human NCI-H1975 cells assessed as late apoptotic cells at 2.5 uM incubated for 48 hrs by propidium iodide and annexin-V FITC staining based flow cytometry (Rvb =4.20 %); format: functional
Histone deacetylase 1 = Histone deacetylase 1 (Homo sapiens, UniProt Q13547); test: Inhibition of HDAC1 (unknown origin)
FHC = test: Cytotoxicity against human FHC cells assessed as reduction of cell viability incubated for 72 hrs by MTT assay; format: ADME, cell-based
[18] = biological target: T1, Epidermal growth factor receptor; test: Inhibition of EGFR in human NCI-H1975 cells assessed as reduction in AKT phosphorylation at S473 residues at 0.5 to 5 uM after 48 hrs by Western blot analysis; format: cell-based; settings: dose 0.5-5 µM; outline: as §1
[19] = biological target: Epidermal growth factor receptor (Homo sapiens, UniProt P00533, L858R); test: Inhibition of EGFR L858R (unknown origin) by mobility shift assay
cells = format: cell-based; settings: BaF3, 72 h
NCI-H1975 [20] = test: Induction of apoptosis in human NCI-H1975 cells assessed as late apoptotic cells at 0.5 uM incubated for 48 hrs by propidium iodide and annexin-V FITC staining based flow cytometry (Rvb =4.20 %); format: functional
A549 = test: Antiproliferative activity against human A549 cells incubated for 72 hrs by MTT assay; format: functional, cell-based; settings: A549, 72 h
[21] = biological target: T1, Epidermal growth factor receptor; test: Inhibition of EGFR in human NCI-H1975 cells assessed as reduction in EGFR phosphorylation at Tyr-1068 residues after 48 hrs by Western blot analysis; format: cell-based; settings: dose 0.5-5 µM; outline: as §1
[22] = biological target: T1, Epidermal growth factor receptor; test: Inhibition of EGFR (unknown origin) by mobility shift assay
NCI-H1975 [23] = test: Induction of apoptosis in human NCI-H1975 cells assessed as early apoptotic cells at 5 uM incubated for 48 hrs by propidium iodide and annexin-V FITC staining based flow cytometry (reference value: 6.67 %); format: functional
NCI-H1975 [24] = test: Induction of apoptosis in human NCI-H1975 cells assessed as viable cells at 5 uM incubated for 48 hrs by propidium iodide and annexin-V FITC staining based flow cytometry (Rvb =88.95% ); format: functional; settings: read-out: Activity
NCI-H1975 [25] = test: Induction of apoptosis in human NCI-H1975 cells assessed as early apoptotic cells at 0.5 uM incubated for 48 hrs by propidium iodide and annexin-V FITC staining based flow cytometry (reference value: 6.67 %); format: functional
NCI-H1975 [26] = test: Antiproliferative activity against human NCI-H1975 cells incubated for 72 hrs by MTT assay; format: functional, cell-based; settings: NCI-H1975, 72 h

T1 sequence (P00533 whole entry): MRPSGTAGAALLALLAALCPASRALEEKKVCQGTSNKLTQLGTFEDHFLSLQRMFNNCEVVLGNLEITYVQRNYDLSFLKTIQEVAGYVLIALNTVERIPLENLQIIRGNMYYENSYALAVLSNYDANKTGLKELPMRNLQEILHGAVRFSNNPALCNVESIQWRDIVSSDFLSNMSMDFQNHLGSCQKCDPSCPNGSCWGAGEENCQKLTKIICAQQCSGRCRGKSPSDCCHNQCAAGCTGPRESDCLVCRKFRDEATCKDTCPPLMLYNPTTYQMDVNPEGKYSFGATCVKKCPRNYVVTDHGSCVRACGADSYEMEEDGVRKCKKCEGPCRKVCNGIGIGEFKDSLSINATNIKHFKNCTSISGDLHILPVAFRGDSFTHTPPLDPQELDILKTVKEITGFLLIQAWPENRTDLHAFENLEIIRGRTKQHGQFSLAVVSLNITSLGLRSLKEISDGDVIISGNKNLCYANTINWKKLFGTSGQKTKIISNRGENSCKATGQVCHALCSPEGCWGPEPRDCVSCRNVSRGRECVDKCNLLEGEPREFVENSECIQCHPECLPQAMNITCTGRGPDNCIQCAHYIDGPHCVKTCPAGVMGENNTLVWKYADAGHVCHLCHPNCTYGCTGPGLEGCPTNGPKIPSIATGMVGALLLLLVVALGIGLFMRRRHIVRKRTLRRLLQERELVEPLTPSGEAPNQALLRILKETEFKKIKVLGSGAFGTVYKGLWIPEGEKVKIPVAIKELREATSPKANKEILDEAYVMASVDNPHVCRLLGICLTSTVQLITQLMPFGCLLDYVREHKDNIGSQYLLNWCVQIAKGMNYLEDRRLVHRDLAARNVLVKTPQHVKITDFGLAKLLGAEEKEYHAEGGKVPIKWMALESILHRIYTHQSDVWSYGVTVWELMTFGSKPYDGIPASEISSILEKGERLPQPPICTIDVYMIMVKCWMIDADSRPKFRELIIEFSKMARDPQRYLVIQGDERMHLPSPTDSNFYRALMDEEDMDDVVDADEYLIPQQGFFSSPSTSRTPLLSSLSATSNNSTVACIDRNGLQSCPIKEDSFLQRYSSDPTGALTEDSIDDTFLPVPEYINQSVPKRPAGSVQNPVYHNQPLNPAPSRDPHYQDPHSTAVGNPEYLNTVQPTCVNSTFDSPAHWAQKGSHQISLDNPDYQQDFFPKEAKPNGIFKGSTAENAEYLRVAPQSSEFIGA
Sequence of Epidermal growth factor receptor (Homo sapiens, UniProt P00533, L858R) (P00533 25-1210 L858R limits assumed): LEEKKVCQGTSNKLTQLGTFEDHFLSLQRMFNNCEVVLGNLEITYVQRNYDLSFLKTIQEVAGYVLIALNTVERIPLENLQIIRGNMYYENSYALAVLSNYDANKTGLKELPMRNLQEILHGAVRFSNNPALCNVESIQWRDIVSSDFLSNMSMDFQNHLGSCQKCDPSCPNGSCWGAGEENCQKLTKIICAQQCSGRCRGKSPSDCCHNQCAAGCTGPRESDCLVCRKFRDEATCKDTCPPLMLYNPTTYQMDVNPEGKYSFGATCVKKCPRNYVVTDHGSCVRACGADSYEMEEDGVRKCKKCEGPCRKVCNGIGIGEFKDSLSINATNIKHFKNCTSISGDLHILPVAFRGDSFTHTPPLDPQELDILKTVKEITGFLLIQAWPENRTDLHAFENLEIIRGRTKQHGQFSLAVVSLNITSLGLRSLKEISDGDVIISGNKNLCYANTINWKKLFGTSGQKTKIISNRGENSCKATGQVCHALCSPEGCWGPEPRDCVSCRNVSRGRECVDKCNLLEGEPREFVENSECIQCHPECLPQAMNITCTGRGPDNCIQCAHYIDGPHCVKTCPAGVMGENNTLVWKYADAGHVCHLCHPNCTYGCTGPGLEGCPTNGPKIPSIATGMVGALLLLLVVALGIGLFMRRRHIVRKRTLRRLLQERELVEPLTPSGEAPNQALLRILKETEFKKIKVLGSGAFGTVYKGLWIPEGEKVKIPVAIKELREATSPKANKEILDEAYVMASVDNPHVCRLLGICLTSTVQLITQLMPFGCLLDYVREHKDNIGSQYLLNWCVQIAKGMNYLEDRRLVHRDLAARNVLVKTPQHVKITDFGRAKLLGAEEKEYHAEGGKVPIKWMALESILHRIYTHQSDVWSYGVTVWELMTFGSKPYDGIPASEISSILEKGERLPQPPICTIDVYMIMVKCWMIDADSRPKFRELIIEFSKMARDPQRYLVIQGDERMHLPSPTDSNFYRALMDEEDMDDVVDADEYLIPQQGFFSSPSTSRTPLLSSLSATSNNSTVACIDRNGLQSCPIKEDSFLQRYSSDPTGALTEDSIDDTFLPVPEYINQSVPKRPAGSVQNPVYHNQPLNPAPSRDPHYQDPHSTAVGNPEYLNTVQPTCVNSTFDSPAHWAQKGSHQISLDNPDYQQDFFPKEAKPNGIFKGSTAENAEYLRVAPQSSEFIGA
Sequence of Histone deacetylase 1 (Q13547 whole entry): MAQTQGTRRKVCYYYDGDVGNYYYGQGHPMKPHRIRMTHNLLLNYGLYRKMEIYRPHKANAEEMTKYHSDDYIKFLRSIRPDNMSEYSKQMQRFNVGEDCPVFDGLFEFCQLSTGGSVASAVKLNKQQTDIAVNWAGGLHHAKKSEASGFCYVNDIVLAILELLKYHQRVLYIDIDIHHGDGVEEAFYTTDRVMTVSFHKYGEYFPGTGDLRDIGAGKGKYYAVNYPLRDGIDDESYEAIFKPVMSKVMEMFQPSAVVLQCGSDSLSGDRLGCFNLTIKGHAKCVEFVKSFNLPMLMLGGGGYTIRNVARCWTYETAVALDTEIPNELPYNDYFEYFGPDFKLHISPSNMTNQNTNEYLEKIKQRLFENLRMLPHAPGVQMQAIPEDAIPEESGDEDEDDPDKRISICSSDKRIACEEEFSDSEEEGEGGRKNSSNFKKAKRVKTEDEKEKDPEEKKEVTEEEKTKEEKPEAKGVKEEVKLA

C=CC(=O)Nc1cc2c(Nc3ccc(F)c(Cl)c3)ncnc2cc1OCc1cn(CCCC(=O)NO)nn1
IC50 (SK-BR-3): 30800 nM
Activity (NCI-H1975 [1]): 0.08%
inhibition [2]: Active
Activity (NCI-H1975 [3]): Active
inhibition [4]: Dose-dependent effect
Activity (NCI-H1975 [5]): 0.36%
IC50 (A-431): 20600 nM
inhibition (NCI-H1975 [6]): Dose-dependent effect
Activity (NCI-H1975 [7]): Active
IC50 [8]: 1750 nM
viability at 2.5 µM (NCI-H1975 [9]): 54%
inhibition [10]: Active
Activity (NCI-H1975 [11]): Active
inhibition [12]: Active
Activity (NCI-H1975 [13]): Active
Activity (NCI-H1975 [14]): Active
Activity (NCI-H1975 [15]): 0.57%
Activity (NCI-H1975 [16]): Active
Activity (NCI-H1975 [17]): 14.3%
IC50 (Histone deacetylase 1): 75 nM
IC50 (FHC): > 25000 nM
inhibition [18]: Active
IC50 [19]: 1.1 nM
IC50 (cells): 7610 nM
Activity (NCI-H1975 [20]): 13.07%
IC50 (A549): > 50000 nM
inhibition [21]: Dose-dependent effect
IC50 [22]: 0.35 nM
Activity (NCI-H1975 [23]): 35.22%
viability at 5 µM (NCI-H1975 [24]): 46.1%
Activity (NCI-H1975 [25]): 24.28%
IC50 (NCI-H1975 [26]): 1820 nM
